Most compounds without a hit are left out; they make up all but 2.5% or so of the library.
Diaphorase act = counter-screen for diaphorase-based assays: diaphorase activators and chemical reducers | 190,000 tested, 0.005% active | activation factor at 20 µM | AID 1229 | Diaphorase/resazurin coupled assay, resorufin fluorescence, 16 min; hits give high values; 1 = vehicle wells, 0 = NADH-free wells;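 active means diaphorase activity raised at least twofold by the compound at 20 µM; inactive means activation factor below 2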
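Test system: Clostridium kluyveri diaphorase, purified enzyme. Buffer or medium: 50 mM HEPES pH 7.4 buffer plus MgCl2 and Tween 20. Also added: 0.114 mM NADH and 0.1 mM resazurin, final amounts. Dosing: compound 20 µM once, DMSO 1%. Schedule: 16 min enzyme reaction, ambient temperature. Detection: fluorescence of resorufin, 544 nm excitation, 590 nm emission.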
PMI activator = increases human mannose-6-phosphate isomerase activity; P34949; purified human PMI, coupled resazurin fluorescence, 20 min; hits give high values; 1 = vehicle control, 0 substrate-free wells; activation factor at 20 µM; 190,000 tested, 0.005% active; AID 1214;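 active means activation factor of 2 or more at 20 µM, relative to plate controls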
Target sequence (P34949 whole entry, looked up): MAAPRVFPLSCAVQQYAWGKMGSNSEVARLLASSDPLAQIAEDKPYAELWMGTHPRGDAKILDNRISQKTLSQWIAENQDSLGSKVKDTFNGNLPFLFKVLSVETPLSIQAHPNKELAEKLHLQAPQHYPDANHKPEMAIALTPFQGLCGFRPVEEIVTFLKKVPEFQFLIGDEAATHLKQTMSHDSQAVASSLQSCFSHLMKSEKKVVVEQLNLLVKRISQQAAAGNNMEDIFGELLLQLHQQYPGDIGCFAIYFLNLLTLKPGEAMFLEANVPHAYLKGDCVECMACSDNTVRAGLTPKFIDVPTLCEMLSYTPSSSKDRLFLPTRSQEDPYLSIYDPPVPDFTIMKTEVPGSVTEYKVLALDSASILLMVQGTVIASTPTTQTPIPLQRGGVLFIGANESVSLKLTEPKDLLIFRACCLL
Diaph inh CS = inhibits diaphorase or chemically oxidizes, flagging diaphorase assay artifacts; diaphorase resazurin-to-resorufin fluorescence, NADH, 16 min; bacterial (C. kluyveri) enzyme, not human; inhibition, % at 20 µM; 190,000 tested, 0.69% active;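 active means primary screen inhibition at 20 µM above a set limit, cut at about 50% in these data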;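 further: plate controls were DMSO with full reaction for no effect and wells lacking NADH for full effect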
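Assay system: diaphorase enzyme from Clostridium kluyveri. Quantity: enzyme working solution with 0.14 U/mL diaphorase. Schedule: reaction incubation of 16 min at room temperature. Technique: resorufin fluorescence, excitation 544 nm, emission 590 nm. Controls: No-NADH positive control and DMSO neutral control.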
PMI act satM6P = activators of human phosphomannose isomerase at near-saturating mannose 6-phosphate. 190,000 tested, 0.34% active. coupled PMI enzyme assay, resazurin fluorescence, 20 min; hits give high values; 1 = untreated enzyme, 0 = substrate-free blank. P34949. activation factor at 20 µM. AID 1216;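 active means activation factor of 2 or more at 20 µM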
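Test system: human PMI in coupled enzyme assay; Input: PMI at 15 ng/mL final; Medium: HEPES buffer, pH 7.4; Schedule: 20 min incubation at room temperature; Technique: resorufin fluorescence at Ex 544/Em 590 nm; Compound: 20 µM single dose; Probe or stimulus: Near-saturating mannose-6-phosphate, 1.0 mM.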
FLuc inhib CS = inhibits firefly luciferase, flagging false hits in luciferase inhibition screens. inhibition, % at 10 µM. AID 1006. ATPLite firefly luciferase biochemical luminescence, 10 min. 200,000 tested, 1.5% active;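 active means inhibition above about 50% when tested at 10 µM, limit read from the data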
FLuc act counter = affects firefly luciferase, flagging false hits in luciferase stimulation screens; ATPlite luciferase biochemical, luminescence, 10 min; 0 = ATP-free wells, 1 = DMSO control; P08659; activation factor at 10 µM; 200,000 tested, under 10 active; AID 1027;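 active means luciferase activation factor, scaled between plate controls, of at least 2 with compound at 10 µM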
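Material: Luciferase/luciferin reagent mix; Doses: test compounds dosed from 2 mM stocks in 100% DMSO; Schedule: 10 min incubation after luciferase reagent addition, room temperature; Measured by: luminescence from luciferase reaction; Read-out: luminescence gain marking luciferase activators.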
An asterisk follows results filed as active; . = not tested or not shown.

SMILES	Diaphorase act	PMI activator	Diaph inh CS	PMI act satM6P	FLuc inhib CS	FLuc act counter
O=C(Cc1csc(N2CCOCC2)n1)N/N=C/c1ccc(O)c(O)c1O	0.2	0.2	83*	0.2	5	0.9
COc1ccc(NC(=O)c2ccco2)cc1N	0.8	1	24	0.4	15	0.8
COc1cc(OC)c(OC)cc1CN1CCN(S(=O)(=O)c2ccc(NC(C)=O)cc2)CC1	0.5	0.9	52*	0.7	-9	1.1
CCOc1ccc(CCNC(=O)Cn2cccc2C(=O)c2ccccc2C)cc1OCC	0.8	0.9	16	1	-6	1.1
CC(C)c1nc2sc3c(=O)[nH]c(=S)[nH]c3c2c2c1CCC2	0.1	0.8	85*	1	-6	1.1
Cc1ccc(NC(=O)C2CCN(c3cnccn3)CC2)cc1	0.9	1	10	1.1	85*	0.1
COc1cccc(/C=C/C(=O)c2ccc[nH]2)c1	0.9	0.9	6	1	52*	0.5
Cc1nc(-c2ccc(NC(=O)c3ccccc3Br)cc2)cs1	0.8	0.9	23	0.8	45	0.5
O=c1nc2s/c(=C\c3ccc(-c4ccccc4[N+](=O)[O-])o3)c(=O)n2nc1-c1ccccc1	0.3	1	69*	0.5	2	1
N#Cc1c(NCCN)nc(NCc2ccccc2)c2c1CCN(Cc1ccccc1)C2	1.1	0.8	-9	0.5	2	1
Fc1ccc(-c2n[nH]c(=S)c3ccccc23)cc1	0.9	1.8	10	2.4*	1	1
Oc1ccc(C=Nc2ccc(N3CCOCC3)cc2)c(O)c1	0.8	0.9	15	0.9	78*	0.2
NN1C(=O)NC(c2ccccc2)(c2ccccc2)C1=O	1	1	-2	1	-6	1.1
O=C(Nc1nc(=O)c2ccccc2s1)c1ccc(Cl)cc1	0.9	1.1	6	1.3	43	0.6
CC(C)(C)C(=O)N1CCc2cc(-c3csc(N)n3)ccc21	0.9	1	7	1.1	96*	0
CC(NC(=S)NCCCN1CCOCC1)C12CC3CC(CC(C3)C1)C2 (configuration not stated)	0.9	1	10	1	-9	1.1
CCOC(=O)C1=C(C)NC(=O)NC1c1c(C)nn(-c2ccccc2)c1Cl (configuration not stated)	0.5	0.5	52*	0.4	-1	1
CC1=NN(c2ccccc2)C(=O)/C1=C/c1c(O)n(-c2ccc(F)cc2)[nH]c1=O	0.7	1.1	25	1.2	63*	0.4
O=C(CSc1n[nH]c(=O)[nH]c1=O)NC1CC1	1	1.1	4	1	-3	1
C(=N\Nc1nc2ccccc2[nH]1)/c1cccs1	0.9	0.9	6	1	68*	0.3
Cc1sc(=NC(=O)c2ccco2)n(C)c1-c1ccccc1	0.9	0.9	7	0.9	91*	0.1
CCOC(=O)c1cc(NC(=O)c2c(C)noc2C)cc(C(=O)OCC)c1	0.9	0.9	14	1	-6	1.1
COC(=O)CN=Cc1c(O)n(-c2ccc(Cl)cn2)c(=O)c2ccccc12	0.9	1	11	1	0	1
O=C(N/N=C/c1ccccc1Cl)c1n[nH]c2c1CCCC2	1.1	1.1	-14	1.1	38	0.6
CN(C)/C=C/C(=O)c1cnc(-c2ccc(Cl)cc2)s1	0.9	1	6	1	53*	0.5
SMILES	Diaphorase act	PMI activator	Diaph inh CS	PMI act satM6P	FLuc inhib CS	FLuc act counter
CC1CCc2c(sc(NC(=O)c3ccccc3C(=O)O)c2C#N)C1 (configuration not stated)	1	1.1	1	1	77*	0.2
CC(=O)Nc1cc(-c2ccc(Cl)cc2)[nH]n1	.	.	.	.	9	0.9
Cc1ccc(CN2CCN(C3CCOCC3)CC2CCO)cc1 (configuration not stated)	0.8	0.8	18	0.8	-9	1.1
COc1ccc(-n2c(N)c(C(=O)NCc3ccco3)c3nc4ccccc4nc32)cc1	0.5	0.9	54*	0.6	-4	1
COc1cc(/C=C(/C(=O)c2cccs2)c2nc3ccccc3[nH]2)cc(OC)c1O	0.8	0.7	22	0.8	77*	0.2
Clc1ccc(Nc2nc(C3CC3)cs2)cc1	0.8	0.9	22	0.9	14	0.9
COc1nc(C)ccc1-c1noc(-c2ccccn2)n1	1	0.9	0	1	69*	0.3
CC(=O)N1CCc2cc(NC(=O)c3ccc(C)cc3)ccc21	0.9	0.9	11	1	73*	0.3
COc1ccc(Cn2c(=S)[nH]c3ccsc3c2=O)cc1	0.6	0.9	45	0.8	-2	1
C=CCn1c2ccccc2c2nnc(SCCCn3c(=O)[nH]c4ccccc43)nc21	0.4	0.8	57*	0.8	-1	1
Cc1cc(N)n2nc(-c3ccccc3)cc2n1	1.1	1	-6	1	91*	0.1
O=[N+]([O-])c1ccccc1/C=C/C=N/n1c(-c2ccco2)n[nH]c1=S	0.2	0.9	81*	0.9	1	1
O=C(NCCc1ccccc1)C(NS(=O)(=O)c1cccc2nsnc12)c1ccccc1 (configuration not stated)	0.8	0.9	25	0.9	-7	1.1
COc1ccc(CCNC(=O)c2cnn3c(C(F)F)cc(C)nc23)cc1OC	0.2	0.9	78*	0.9	-7	1.1
CC(OC(=O)c1cccn1C)C(=O)Nc1ccc2c(c1)OCO2 (configuration not stated)	0.9	1	5	0.9	-5	1.1
COc1ccc(/C=C(/NC(=O)c2ccc([N+](=O)[O-])cc2)C(=O)NCCCN(C)C)cc1	0.9	1	8	1	-4	1
CCN(CC(=O)Nc1cccc(C(C)=O)c1)S(=O)(=O)c1ccc(C)cc1	1	1	4	1.1	-9	1.1
COc1cc(SC)ccc1C(=O)Nc1ccc(C)cc1	1	1	2	1	54*	0.5
Cc1ccc(C(=O)Nc2nc(=O)n(C)s2)cc1	0.9	0.9	11	1	81*	0.2
CC(=O)c1ccc2c(c1)C1C=CCC1C(C(=O)O)N2 (configuration not stated)	0.2	1.6	77*	1.6	5	0.9
COc1cc(SC)ccc1C(=O)Nc1ccc(C)cc1C	0.9	0.9	9	0.9	36	0.6
N/C(=N\OC(=O)c1ccc(F)cc1)c1ccccc1	0.9	0.9	6	0.9	97*	0

High-throughput results (PubChem BioAssay)
